An excerpt weighted towards active compounds, which were near 2.6% of everything screened.
Granule exo inh: LAMP-1 surface exposure blockers, TALL-104 cells – cell-based, flow cytometry, MLPCN library, primary screen; inhibition, % at 10 µM; TALL-104 LAMP-1 surface exposure; cells stimulated with thapsigargin and PMA; 360,000 compounds, 0.66% hits; AID 651702, 2012;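 active = inhibition above about 55%, limit read from the data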
MC4R antag cAMP: MC4R antagonists of cAMP signaling, primary screen, cell-based, TR-FRET, antagonist arm of biased-ligand search; Melanocortin receptor 4 (Homo sapiens), P32245; inhibition, % at 6.5 µM; MC4R-expressing cells, MTII-stimulated cAMP, LANCE TR-FRET; 360,000 compounds, 0.48% hits;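 active = inhibition above its plate's cutoff, the mean of tested wells on that plate plus 3 SD, cut at about 29% in these data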
Target sequence (P32245 whole entry, looked up): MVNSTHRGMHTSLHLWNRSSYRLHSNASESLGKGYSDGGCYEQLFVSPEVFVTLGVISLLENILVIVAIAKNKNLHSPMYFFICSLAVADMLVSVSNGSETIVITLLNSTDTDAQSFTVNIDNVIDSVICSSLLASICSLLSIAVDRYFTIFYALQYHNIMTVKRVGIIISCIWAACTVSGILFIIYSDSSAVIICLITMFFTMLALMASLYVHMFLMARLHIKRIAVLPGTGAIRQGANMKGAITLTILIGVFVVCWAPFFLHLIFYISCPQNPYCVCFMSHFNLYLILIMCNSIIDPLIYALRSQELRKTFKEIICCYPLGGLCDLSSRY
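System – human MC4R-expressing U2OS cells · Also added – Melanotan II · Dosing – one concentration, 6.5 µM nominal · Timing – 30-min compound, 1-h challenge, 1-h detection, room temperature · Measured by – Eu-cAMP/anti-cAMP TR-FRET, emission 671 nm · Replicates – singlicate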
ABCB6 inh MLPCN: ABCB6 transporter inhibitors, primary screen, K562-ABCB6 cells, flow cytometry, MLPCN library | ATP-binding cassette sub-family B member 6 (Homo sapiens), Q9NP58 | K562-ABCB6 porphyrin accumulation, 1 h; active compounds read low | fluorescence ratio to DMSO, % at 10 µM | 360,000 compounds, 0.19% hits | AID 602162, 2011;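 active = fluorescence ratio to DMSO below 75%, the collection mean minus 3 SD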;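 also: signal is porphyrin accumulated inside mitochondria; lower ratio means ABCB6 inhibition with less porphyrin fluorescence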
Tb MetRS inh: T. brucei MetRS inhibitors, primary screen, biochemical, luminescence. AID 624268, 2012. 360,000 compounds, 0.4% hits. inhibition, % at 11.9 µM. purified T. brucei MetRS, ATP depletion, Kinase-Glo luminescence. methionyl-tRNA synthetase (Trypanosoma brucei brucei);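 active = inhibition above a per-plate cutoff of the control wells' mean inhibition plus 3 SD, cut at about 5.5% in these data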
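Dosing: 11.9 µM single point; system: parasite MetRS enzyme; technique: luminescence of leftover ATP; times: 15 min enzyme-compound preincubation, 2 h reaction, 10 min detection, 25 °C; replicates: each compound tested once; read-out basis: percent inhibition relative to median high and low control wells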
MC4R barr agon: MC4R agonists recruiting beta-arrestin, primary screen, cell-based, luminescence, agonist arm of biased-ligand search. U2OS MC4R beta-arrestin complementation; percent of melanotan II response, DMSO zero. 360,000 compounds, 0.98% hits. activation, % at 8.9 µM;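 active = activation above a per-plate cutoff, the mean activation of sample wells on that plate plus 3 SD, cut at about 8% in these data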
iPSC survival up: enhancers of single-cell hiPSC survival, primary screen, ATPlite luminescence; 100% = ROCK inhibitor wells, 0% = DMSO; survival enhancement, % at 20 µM; 360,000 compounds, 0.044% hits; in the data active = survival enhancement above about 18%;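 also: cells exposed to compounds for 16 hours before the ATP read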
MC4R barr ag: MC4R beta-arrestin agonists, retest, confirmation, cell-based, luminescence, U2OS | shares compounds with MC4R barr agon | U2OS MC4R beta-arrestin recruitment; scaled DMSO 0%, Melanotan II 100% | activation, % at 8.9 µM | 2,400 compounds, 31% hits | AID 602192, 2012;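 active = mean activation across replicates above the hit cutoff set in the earlier primary screen, cut at about 8% in these data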
MOR DOR agonist: agonists of MOR-DOR heterodimerization, counter-screen for MC4R biased agonist project, cell-based, luminescence; shares compounds with MC4R barr agon; U2OS PathHunter beta-arrestin, beta-gal luminescence; percent of deltorphin B response, DMSO zero; activation, % at 9.2 µM; 2,400 compounds, 5.8% hits;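 active = mean activation across replicates exceeds the hit threshold derived in the earlier primary screen, cut at about 18% in these data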
Large screens that a line does not name were inactive (follow-up assays come after a bar, where shown); ! = not active in a repeat.

COc1ccc(S(=O)(=O)N2CCOCC2)cc1NC(=O)c1sccc1C	none
C/C(=N/NC(=O)Nc1ccccc1)c1ccc(C)cc1	MC4R barr agon 11 | MC4R barr ag inactive | MOR DOR agonist inactive
CN(C)C(=O)c1cccc(-c2cnc3c(NC=O)cc(-c4ccccc4Cl)cn23)c1	MC4R barr agon 9.8 | MC4R barr ag 8.9 | MOR DOR agonist inactive
Cc1ccc(C2=NN3C(C2)c2ccccc2OC32C(=O)Nc3ccccc32)cc1 (stereo unspecified)	MC4R barr agon 10 | MC4R barr ag 9.1 | MOR DOR agonist 20
COc1ccc(CNC(=O)OCCN2CCN(Cc3ccccc3)CCC2=O)cc1	none
Nc1ccccc1SCc1ccccc1Cl	none
Cc1cccc(C)c1NC(=O)C(c1ccnc2ccccc12)N1CCN(C)CC1 (stereo unspecified)	none (no result: MC4R antag cAMP, ABCB6 inh MLPCN, MC4R barr agon, iPSC survival up)
COc1ccc(NC(=O)CSc2n[nH]c(CNc3cccc(C)c3)n2)cc1	none
CSCCC(NS(=O)(=O)c1ccc(Cl)cc1)C(=O)OCC(=O)c1c(C)[nH]c2ccccc12 (stereo unspecified)	MC4R barr agon 12 | MC4R barr ag inactive | MOR DOR agonist inactive
COc1ccc(N2CCN(C(=O)c3ccc4ccccc4n3)CC2)cc1	none
Clc1nssc1=Nc1nncs1	none
Cc1ccc(C(=O)Nc2cccc(C(F)(F)F)c2)cc1NC(=O)c1c[nH]c2cc(C(F)(F)F)ccc2c1=O	none
CCOc1ccc(N2C(=O)CC(Sc3nc4ccc(OCC)cc4s3)C2=O)cc1 (stereo unspecified)	none
O=C(/C=C/c1ccccc1)NCCc1c[nH]c2ccccc12	none
CN1CCN(c2cc(N3CCc4ccccc4C3)c(F)cc2[N+](=O)[O-])CC1	MC4R barr agon 14 | MC4R barr ag 11 | MOR DOR agonist inactive
O=C(CSc1nnnn1-c1ccccc1)Nc1nsc(-c2ccc(Cl)cc2)n1	MC4R barr agon 16 | MC4R barr ag inactive | MOR DOR agonist inactive
COc1cc(C(=O)NC(C)C2CC3CCC2C3)ccc1OC(F)F (stereo unspecified)	none
Cc1ccc(NC(=O)c2csc(-c3ccccc3)c2C)cc1	none
Cc1cc(C)cc(OCc2nnc(SCC(=O)N3CCN(c4ccccc4)CC3)o2)c1	MC4R barr agon 10.0 | MC4R barr ag inactive | MOR DOR agonist inactive
Cc1cc(Cl)c(S(=O)(=O)Nc2cc(S(=O)(=O)N3CCOCC3)ccc2F)cc1OCC(N)=O	none
COC(=O)[C@H](CC(C)C)NC(=O)Cn1cnc2c(OCc3ccccc3)ncnc21	none
CC(=O)Nc1sc(C)c(C)c1C(=O)OCC(=O)NCc1ccccc1	none
COc1cccc(CC2(CO)CCCN(Cc3[nH]c4ccc(C)cc4c3C)C2)c1 (stereo unspecified)	MC4R barr agon 10.9 | MC4R barr ag 19.4 | MOR DOR agonist inactive
O=C1CSc2ccc(C(=O)Nc3cccc(S(=O)(=O)Nc4ccc(Br)cc4)c3)cc2N1	Granule exo inh 63, MC4R barr agon 11 | MC4R barr ag inactive | MOR DOR agonist inactive
CCN1CCN(Cc2ccc(NC(=O)c3ccc(C)c(NC(=O)c4c[nH]c5cc(C(F)(F)F)ccc5c4=O)c3)cc2C(F)(F)F)CC1	MC4R barr agon 12! | MC4R barr ag inactive | MOR DOR agonist 78

Compound activity (PubChem BioAssay)
